Screening data deposited in PubChem by several laboratories.
M18AAP inhibitor: PfM18AAP inhibitors, malaria aminopeptidase, primary screen, biochemical, QFRET, recombinant enzyme | M18 aspartyl aminopeptidase (Plasmodium falciparum 3D7) | H-Glu-NHMec fluorogenic cleavage | inhibition, % at 7.35 µM | 290,000 compounds, 1.2% hits;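 active = inhibition above the campaign mean inhibition over all tested compounds plus 3 SD, cut at about 28% in these data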;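 note: 0% = plate median of test compound wells and 100% = 2 mM ZnCl2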
PfGluPho inh: PfG6PD enzyme inhibitors, primary screen, biochemical, fluorescence intensity, uHTS; 350,000 compounds, 0.78% hits; inhibition, % at 20 µM; glucose-6-phosphate dehydrogenase-6-phosphogluconolactonase (Plasmodium falciparum 3D7); AID 504690, 2011; PfGluPho enzyme, NADPH resazurin-diaphorase fluorescence;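 active = inhibition reaching at least a set limit at 20 µM in the primary screen, cut at about 59% in these data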;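 note: 0% = DMSO wells with substrate and 100% = DMSO wells lacking glucose-6-phosphate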
SUMO HTRF inh: inhibitors of in vitro SUMOylation cascade, primary screen, biochemical, HTRF, uHTS; 290,000 compounds, 0.36% hits; inhibition, % at 35 µM; HTRF SUMOylation assay, SAE1/SAE2 + UBC9; in the data active = inhibition above about 50%, passing the limit was not always enough
Target sequence (P63279 whole entry, looked up): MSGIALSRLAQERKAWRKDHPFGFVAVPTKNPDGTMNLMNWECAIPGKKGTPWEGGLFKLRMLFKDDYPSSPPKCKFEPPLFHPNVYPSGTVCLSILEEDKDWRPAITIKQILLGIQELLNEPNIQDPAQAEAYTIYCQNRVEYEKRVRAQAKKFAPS
APOBEC3G inh: APOBEC3G DNA deaminase inhibitors, primary screen, biochemical, fluorescence, single-stranded DNA substrate, uHTS; DNA dC->dU-editing enzyme APOBEC-3G (Homo sapiens), Q9HC16; 330,000 compounds, 0.28% hits; recombinant A3G, ssDNA deamination FAM/TAMRA fluorescence; inhibition, % at 20 µM;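 active = inhibition of at least 40% at 20 µM, with no more than 30% in the related APOBEC3A deaminase screen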;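 note: plate controls were DMSO wells with A3G for no effect and wells lacking A3G enzyme for full effect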
A3A deaminase: APOBEC3A ssDNA deaminase inhibitors, primary screen, selectivity assay for APOBEC3G inhibitor project, biochemical, FAM/TAMRA oligo cleavage fluorescence | recombinant A3A, FAM/TAMRA ssDNA deamination fluorescence | DNA dC->dU-editing enzyme APOBEC-3A (Homo sapiens), P31941 | inhibition, % at 20 µM | 330,000 compounds, 0.41% hits;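 active = at least 40% inhibition at 20 µM here, with at most 30% in a related deaminase screen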;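 note: plate controls were A3A with DMSO for no effect and wells lacking A3A enzyme for full effect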
Target sequence (P31941 whole entry, looked up): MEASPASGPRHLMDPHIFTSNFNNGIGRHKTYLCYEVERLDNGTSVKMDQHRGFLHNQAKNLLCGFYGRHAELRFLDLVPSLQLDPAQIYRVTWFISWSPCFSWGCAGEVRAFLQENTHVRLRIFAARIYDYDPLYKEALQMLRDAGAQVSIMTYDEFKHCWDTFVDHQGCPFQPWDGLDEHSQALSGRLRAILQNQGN
HKDC1 inh: HKDC1 hexokinase inhibitors, primary screen, biochemical, fluorescence, uHTS. 340,000 compounds, 0.16% hits. Q2TB90. inhibition, % at 20 µM. recombinant HKDC1, G6PDH/diaphorase resazurin coupled fluorescence. AID 493160, 2011;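 active = inhibition above about 35% when tested at 20 µM, limit read from the data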;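 note: plate controls were DMSO wells with enzyme for no effect and DMSO wells lacking enzyme for full effect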
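Test system: Recombinant HKDC1 (HK5) hexokinase enzyme, produced in-house | Input: HKDC1 at 5 µg/mL | Buffer or medium: Tris pH 8.0 buffer with MgCl2, Tween-20, BSA, BME | Schedule: 90 min reaction incubation at room temperature, dark | Technique: Resazurin-to-resorufin fluorescence via G6PDH and diaphorase coupling, 525/613 nm | Controls: DMSO wells with and without enzyme mix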
A3A conf: APOBEC3A deaminase inhibitors, retest, confirmation, selectivity assay for APOBEC3G inhibitor project, biochemical, single concentration, fluorescence readout; recombinant A3A, ssDNA deaminase UDG fluorescence assay; inhibition, % at 20 µM; 1,400 compounds, 63% hits; shares compounds with A3A deaminase;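 active = inhibition reaching a set limit, 80% of the first screen's cutoff, at 20 µM in any replicate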;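 note: plate controls were DMSO wells with A3A for no effect and wells lacking A3A enzyme for full effect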
UDG ctr A3A: E. coli UDG inhibitors, confirmation, counter-screen for APOBEC3A inhibitor project, biochemical, single concentration, fluorescence, FAM/TAMRA oligo; shares compounds with A3A deaminase; UDG counterscreen, FAM/TAMRA uracil oligo fluorescence; inhibition, % at 20 µM; 1,000 tested, under 10 active; AID 504714, 2011; call rule not given here
The depositor's hits bear a star. Most compounds without a hit are left out; they make up all but 2.4% or so of the library.

Screening O=C(Nc1nnc(SCc2c(Cl)cccc2Cl)s1)C1CC(=O)N(c2ccc3c(c2)OCCO3)C1 (stereo unspecified) returned M18AAP inhibitor -2.5, PfGluPho inh -32.4, SUMO HTRF inh 21.4, APOBEC3G inh 21.1, A3A deaminase 64.2*, HKDC1 inh 5.9 and A3A conf 23.4.
For CSc1nc(NCCN(C)C)c2sc3nc(-c4ccco4)c4c(c3c2n1)CCC4 the results were PfGluPho inh 18.0 and HKDC1 inh -0.2.
Cc1ccc(S(=O)(=O)N(CCC(=O)N2CCOCC2)c2ccccc2)cc1 was read as PfGluPho inh -2.6, APOBEC3G inh 8.8, A3A deaminase 61.8*, HKDC1 inh -3.5 and A3A conf 27.1.
`CC1CC(OCC(O)C[N+]2(C)CCOCC2)CC(C)(C)C1` (stereo unspecified) gave M18AAP inhibitor -15.2, PfGluPho inh -1.7, SUMO HTRF inh -11.5, APOBEC3G inh 17.9, A3A deaminase 62.1*, HKDC1 inh -7.9, A3A conf 69.4* and UDG ctr A3A 3.7.
`Cc1ccc(-c2nc(N)n(C(=O)c3cccs3)n2)cc1` gave M18AAP inhibitor -2.4, PfGluPho inh 17.6, SUMO HTRF inh 27.8, APOBEC3G inh -9.3, A3A deaminase -6.6 and HKDC1 inh -3.4.
Screening CC1=NC(=O)C(N=Nc2cccc(C(=O)O)c2)N1c1ccccc1 (stereo unspecified) returned M18AAP inhibitor 3.6, PfGluPho inh -19.9, SUMO HTRF inh 8.6, APOBEC3G inh 15.0, A3A deaminase 42.5*, HKDC1 inh -1.7, A3A conf 63.2* and UDG ctr A3A 1.6.
`COCCN(C(=O)COC(=O)CNC(=O)c1cccs1)c1c(N)n(Cc2ccccc2)c(=O)[nH]c1=O` gave PfGluPho inh -8.8, APOBEC3G inh 9.4, A3A deaminase 52.8*, HKDC1 inh -2.9, A3A conf 50.3* and UDG ctr A3A -3.1.
Screening CN1CCN(S(=O)(=O)c2ccc(C3CCCCC3)cc2)CC1 returned PfGluPho inh -7.3, APOBEC3G inh 8.2, A3A deaminase 45.4*, HKDC1 inh 3.4, A3A conf 50.1* and UDG ctr A3A 0.7.
For CN(C)c1ccc(/C=C2\C(=O)N(c3ccc([N+](=O)[O-])cc3)N=C2N2CCOCC2)cc1 the results were M18AAP inhibitor 6.0.
Screening COc1ccc(/C=C(\NC(=O)c2ccccc2)C(=O)OC[C@@H]2CCC[N+]3(C)CCCCC23)cc1OC (stereo partly specified) returned M18AAP inhibitor -1.9, PfGluPho inh -1.0, SUMO HTRF inh 7.7, APOBEC3G inh 11.0, A3A deaminase 66.9*, HKDC1 inh -4.8, A3A conf 67.2* and UDG ctr A3A 3.9.
Screening Cc1noc(C)c1COC(=O)[C@H](C)NS(=O)(=O)c1ccc(Cl)c(Cl)c1 returned M18AAP inhibitor -0.7, PfGluPho inh -11.2, SUMO HTRF inh 11.4, APOBEC3G inh 0.7, A3A deaminase 1.9 and HKDC1 inh -7.1.
`CN1/C(=C/c2cccc[n+]2C)Sc2ccccc21` gave M18AAP inhibitor 4.1, PfGluPho inh -3.4, SUMO HTRF inh -1.1, APOBEC3G inh 20.6, A3A deaminase 62.2*, HKDC1 inh -6.8, A3A conf 86.8* and UDG ctr A3A -0.9.
